# Sampled rows, rich in hits. Any-hit rate of the full collection: about 5.7%.
# Beta cell apopt: inhibitors of cytokine-induced beta cell apoptosis, primary screen, luminescence. INS-1E cytokine-induced death, ATP luminescence, 48 h; percent of positive-control rescue, neutral wells zero. protection from apoptosis, % (concentration not given with the values). 0.8% of 300,000 active. AID 435005, 2010;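 active means Every replicate reaches about 75%, or at least half do and their mean reaches it too, limit read from the data; inconclusive means At least half of replicates reach the limit but their mean does not; inactive means Under half of replicates reach the limit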;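 further: 0% = cytokine-treated negative control wells and 100% = positive control rescue; higher means more ATP so stronger rescue from cytokine killing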
# Calb FLC: C. albicans growth inhibition with fluconazole, primary screen, CaCi-2 strain, Alamar Blue fluorescence; C. albicans CaCi-2 (fluconazole-resistant clinical isolate) + fluconazole, 48 h; growth inhibition, % (concentration not given with the values); 0.57% of 300,000 active; AID 1979, 2009;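 active means growth inhibition above about 58% in most replicates, limit read from the data, passing the limit was not always enough; inconclusive means exactly half the replicates above a set limit; inactive means most replicates below a set limit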;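 further: all wells also contain fluconazole at 8 µg/ml as a sub-toxic cotreatment; 0% = median of DMSO wells and 100% = median of geldanamycin control wells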
# SKKanGAS inh: S. pyogenes SKKanGAS growth inhibitors in kanamycin, primary screen, streptokinase expression inhibitor project, SKKanGAS strain, BacTiter-Glo luminescence; 1.3% of 300,000 active; inhibition, % at 7.5 µM; 6 h;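 active means mean replicate score, as percent of positive control median, at least 50; inconclusive means mean below 50 but one replicate at or above 50; inactive means mean and every replicate below 50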;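 further: strain carries kanamycin resistance gene driven by streptokinase promoter and grows in 40 µg/ml kanamycin; loss of luminescence reflects streptokinase promoter inhibition or plain growth inhibition; 0% = median of DMSO wells and 100% = positive control at its reference dose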
# CSC inhib: cancer stem cell viability inhibitors, primary screen, luminescence | 1.1% of 300,000 active | cancer stem cell-like cells viability | inhibition, % at 7.5 µM; in the data active means inhibition above about 75%; inconclusive means no clear call, values can overlap the other calls; tested in HMLE shEcad cells
# T cruzi inh: inhibitors of intracellular T. cruzi growth, primary screen, luminescence, NIH3T3 host cells; AID 1885, 2009; inhibition, % (concentration not given with the values); T. cruzi beta-gal in NIH3T3, 90 h; 1.4% of 300,000 active;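 active means mean inhibition across valid replicates above about 55%, limit read from the data; inconclusive means mean below that limit but half or more replicates reach it; inactive means mean below it, under half of replicates reach it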;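 further: signal also drops with host cell toxicity which is not excluded here; 0% = plate median of DMSO wells and 100% = zero luminescence signal; higher percent means less beta-gal luminescence so fewer parasites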
#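 System: mouse NIH/3T3 fibroblasts infected with β-gal-expressing T. cruzi Tulahuen C4 / Input: NIH/3T3 cells, 5,000 per well / Buffer or medium: Low-serum DMEM with 2% FBS / Probe or stimulus: 5000 reporter trypomastigotes per well / Schedule: ≥90 h infection period, 3 h prior cell attachment / Measured by: GalScreen luminescence, 60 min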
# Mdm2 MdmX PPI: inhibitors of human Mdm2-MdmX association, primary screen, cell-based, luminescence, split luciferase, SaOS-2, uHTS; 3% of 330,000 active; inhibition, % at 8 µM; SaOS-2 split-luciferase Mdm2/MdmX complementation;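 active means inhibition of at least 50% at 8 µM in the primary screen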
# Target sequence (O15151 whole entry, looked up): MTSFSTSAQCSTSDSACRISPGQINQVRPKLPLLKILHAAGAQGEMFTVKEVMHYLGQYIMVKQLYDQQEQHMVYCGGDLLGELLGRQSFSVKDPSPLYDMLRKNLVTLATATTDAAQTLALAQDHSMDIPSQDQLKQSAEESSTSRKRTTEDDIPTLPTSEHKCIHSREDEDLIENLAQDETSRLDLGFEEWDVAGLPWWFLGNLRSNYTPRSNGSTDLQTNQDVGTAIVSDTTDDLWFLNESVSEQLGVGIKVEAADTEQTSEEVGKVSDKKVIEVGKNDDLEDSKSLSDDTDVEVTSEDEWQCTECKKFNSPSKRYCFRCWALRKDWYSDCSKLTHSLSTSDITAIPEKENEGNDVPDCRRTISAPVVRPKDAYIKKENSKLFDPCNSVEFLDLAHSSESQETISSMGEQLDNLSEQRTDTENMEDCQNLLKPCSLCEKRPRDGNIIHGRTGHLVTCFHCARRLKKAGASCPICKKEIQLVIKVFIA
# Target sequence (Q00987 whole entry, looked up): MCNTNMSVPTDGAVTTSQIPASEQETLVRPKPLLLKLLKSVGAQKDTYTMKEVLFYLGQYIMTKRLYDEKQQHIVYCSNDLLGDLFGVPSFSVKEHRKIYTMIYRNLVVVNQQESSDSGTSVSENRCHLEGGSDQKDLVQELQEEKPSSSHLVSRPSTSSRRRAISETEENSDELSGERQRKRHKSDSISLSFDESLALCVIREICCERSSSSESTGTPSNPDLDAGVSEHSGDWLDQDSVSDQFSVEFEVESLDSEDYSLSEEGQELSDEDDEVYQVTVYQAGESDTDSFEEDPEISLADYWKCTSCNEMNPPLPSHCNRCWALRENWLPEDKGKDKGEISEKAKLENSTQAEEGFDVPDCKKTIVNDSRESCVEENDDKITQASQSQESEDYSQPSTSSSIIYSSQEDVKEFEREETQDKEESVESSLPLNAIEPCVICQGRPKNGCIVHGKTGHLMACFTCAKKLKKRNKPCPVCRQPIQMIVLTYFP
# Mdm2-MdmX conf: Mdm2-MdmX complex disruptors, retested hits, confirmation, luminescence, single concentration; shares compounds with Mdm2 MdmX PPI; Mdm2-MdmX binding, luminescent assay; inhibition, % at 8 µM; 55% of 10,000 active; AID 489028, 2010; in the data active means inhibition above about 40%
# FLuc counter: full-length luciferase signal inhibition, confirmation, counter-screen for Mdm2/MdmX interaction inhibitor project, cell-based, single concentration, SaOS-2 | shares compounds with Mdm2 MdmX PPI | SaOS-2 full-length luciferase counterscreen, luminescence | 77% of 6,200 active | inhibition, % at 8 µM | AID 504607, 2011;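 active means mean inhibition at 8 µM reaching about 37%, which flags the compound as non-specific, limit read from the data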;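 further: p53-null SaOS-2 cells with luciferase driven by a doxycycline-inducible promoter; compound on cells about two nights before reading with doxycycline added after day one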
# An asterisk follows results filed as active; ? = inconclusive; . = no result given.
SMILES,Beta cell apopt,Calb FLC,SKKanGAS inh,CSC inhib,T cruzi inh,Mdm2 MdmX PPI,Mdm2-MdmX conf,FLuc counter
CCOC(=O)Cn1nnnc1CN(Cc1cccs1)Cc1cc2cc(C)ccc2[nH]c1=O,-2.5,10.4,-2.2,.,10.8,5.5,.,.
CC(NC(=O)COC(=O)c1cc(=O)c2ccccc2o1)c1ccccc1 (configuration not stated),-0.9,.,.,-7.4,.,-5.4,.,.
Nc1nc(-c2ccccc2)cc(-c2ccccc2O)n1,-18.9,71.2,-14.0,22.9,0.3,80.3*,28.1,.
CCCCn1c(=O)[nH]c(=O)c2c1nc(-c1ccc(-c3ccccc3)cc1)n2C,6.3,-12.0,11.9,12.7,8.0,62.3*,35.4,94.4*
Cc1ccc(C)c(N2CCN(C(=O)C(Cc3ccccc3)n3cccc3)CC2)c1 (configuration not stated),-1.8,6.9,14.5,29.9,46.0,50.1*,27.5,.
CC(=O)Oc1ccc(-c2ccc(C(=O)Nc3cccc(S(=O)(=O)N4CCOCC4)c3)cc2)cc1,5.1,-5.2,28.8,93.4*,40.5,66.2*,44.0*,88.5*
N#Cc1c(SCC(=O)Nc2ccc(Cl)cc2Cl)sc2c(O)cc(=O)[nH]c12,-4.3,-0.9,32.1,-2.2,-14.9,62.2*,-8.4,.
CCN(CC)CCCN=C1N[C@@H](c2cccc(F)c2)C(C(=O)OC)=C(C)N1Cc1ccccc1,-2.9,.,.,23.8,.,99.6*,83.1*,58.7*
Cc1ccc(N/N=C/c2cccnc2)cc1,-2.8,-11.8,0.7,?,6.7,-34.2,.,.
Cc1ccc(-c2cc(C(=O)N3CCN(c4ccccc4O)CC3)c3ccccc3n2)cc1,6.3,7.0,53.6*,22.0,25.2,57.0*,31.9,.
COc1ccc(C(=O)N2CCN(C3CCCCC3)CC2)cc1OC,.,6.3,-1.4,2.6,-10.8,-12.4,.,.
Cc1ccc(C(=O)CCC(=O)NNC(=O)c2ccccc2O)cc1,-0.6,.,.,.,.,33.8,.,.
C=CC[C@@H](CC(=O)N[C@@H](CO)Cc1ccccc1)C(=O)N[C@@H](COC(=O)[C@@H](CC=C)Cc1ccc(F)cc1)Cc1c[nH]c2ccccc12,0.0,.,.,7.7,.,48.2,.,.
COc1ccc(OCC(O)CN2CCC(CN3C(=O)c4cccc5cccc(c45)C3=O)CC2)cc1 (configuration not stated),12.0,-6.3,4.3,6.0,32.7,18.7,.,.
CCNc1nc(C)c2cc(Br)c(=O)n(CC)c2n1,19.3,33.3,-0.8,42.7,25.1,72.8*,44.0*,46.0*
Cn1nc(CC(=O)NC2CCCCCCCCCCC2)c2ccccc2c1=O,17.1,18.4,23.1,34.2,-5.0,27.8,.,.
CC(C)(C)c1ccc(-n2ncc3c2CCCC3NC(=O)CCN2CCCC2=O)cc1 (configuration not stated),39.6,-0.6,-3.1,16.4,-21.1,12.3,.,.
CC(C)CCNC(=O)c1cccc(S(=O)(=O)N2CCc3ccccc32)c1,-1.3,18.9,-1.6,10.7,0.7,-8.1,.,.
Cc1cc(SCc2ccc(Cl)cc2Cl)nc(=O)[nH]1,-2.4,-0.2,-2.2,61.5,-6.5,53.1*,30.2,.
CC1(C)CC(=O)C2=C(C1)NC(=O)CC2c1cc(F)ccc1F (configuration not stated),-2.5,-10.7,0.3,-4.8,0.0,26.9,.,.
O=[N+]([O-])c1cc(/C=N\Nc2ccccn2)ccc1Cl,-4.2,-12.2,10.7,8.9,-2.5,9.1,.,.
COc1ccc(C2CC(c3ccc(Cl)cc3)=NN2c2ccc(S(N)(=O)=O)cc2)cc1 (configuration not stated),.,.,.,.,.,86.8*,14.7,.
Cc1ccc2nc(/C(C#N)=C\c3ccc(Oc4ccc(C(F)(F)F)cc4[N+](=O)[O-])cc3)[nH]c2c1,3.8,-6.3,35.1,-17.2,49.8,60.7*,43.9*,75.2*
CCc1cc(-c2[nH]ncc2-c2ccc3c(c2)OCO3)c(O)cc1O,-10.2,19.6,-6.9,56.3,-12.1,77.8*,73.3*,37.5*
O=C(COC(=O)c1cccc(C(F)(F)F)c1)NC(=O)NC1CCCC1,-5.3,.,.,-9.2,.,-9.3,.,.
SMILES,Beta cell apopt,Calb FLC,SKKanGAS inh,CSC inhib,T cruzi inh,Mdm2 MdmX PPI,Mdm2-MdmX conf,FLuc counter
COC(=O)CC1COc2ccccc2N1S(=O)(=O)c1ccc(OC)cc1 (configuration not stated),1.7,-1.3,6.3,47.4,6.8,55.4*,50.6*,60.8*
COc1ccc(/C=N/Nc2nc(Nc3ccccc3)nc(N3CCCC3)n2)cc1[N+](=O)[O-],.,14.9,25.9,37.3,28.5,97.4*,92.5*,60.8*
CCCCCN(C(=O)CCC(=O)OCCOc1ccccc1Cl)c1c(N)n(CCCC)c(=O)[nH]c1=O,0.8,3.2,-0.2,-3.7,-2.7,17.3,.,.
CCOC(=O)c1c(NC(=O)C2C3C=CC(C3)C2C(=O)O)sc2c1CCC(C)C2 (configuration not stated),-5.3,9.8,-3.2,-7.1,-14.5,6.6,.,.
NS(=O)(=O)c1ccc(N2N=C(c3ccccc3)CC2c2ccccc2Br)cc1 (configuration not stated),.,.,.,.,.,52.0*,17.2,.
Cc1ccc(C2CC(=O)Oc3cc(C)c(Br)c(C)c32)cc1 (configuration not stated),.,.,.,.,.,-9.4,.,.
CC(=O)/C(N=Nc1c(C)n(C)n(-c2ccccc2)c1=O)=C(\C)O,-6.6,-2.6,5.3,-8.5,-12.3,4.6,.,.
C/C(=N\NC(=O)c1nnn(-c2nonc2N)c1-c1ccccc1)c1ccccc1O,89.7*,30.1,28.6,.,60.9*,81.6*,83.8*,51.2*
COC(=O)c1sccc1NC(=O)/C=C/c1ccc(Cl)cc1Cl,0.5,-0.6,-4.2,12.2,14.3,56.4*,-51.7,.
Cc1ccccc1NC(=S)c1nc2ccccc2[nH]1,31.9,13.0,19.1,25.7,31.2,.,.,.
Cc1ccc(SCc2cc(=O)[nH]c(/N=C(\N)Nc3cccc4ccccc34)n2)cc1,-4.3,16.9,-12.3,1.3,-37.9,15.2,.,.
O=C(Nc1ccc(Cl)cc1)c1nc[nH]c1C(=O)NCCN(CCNC(=O)c1[nH]cnc1C(=O)Nc1ccc(Cl)cc1)CCNC(=O)c1[nH]cnc1C(=O)Nc1ccc(Cl)cc1,103.6*,.,.,101.3*,.,100.5*,97.5*,55.7*
Cc1nc2ccccc2n1-c1nc(-c2ccco2)cc(C(F)(F)F)n1,131.0*,14.6,-6.6,148.5*,-11.8,77.2*,100.2*,8.5
COc1ccc(CN(C)S(=O)(=O)c2nnc(NC(=O)c3cccc(OC)c3)s2)cc1,-0.9,17.8,40.7,23.9,-12.7,9.0,.,.
